In the library only some 1.5% were active in any assay of this set; here they are far more common.
NSD2 inh = inhibitors of human histone methyltransferase NSD2; O96028; NSD2 peptide methylation, AlphaScreen, 120 min; inhibition, % at 12.5 µM; 310,000 tested, 0.54% active
NS3 helicase inh = inhibitors of Hepatitis C virus NS3 helicase | 290,000 tested, 0.56% active | inhibition, % at 10.9 µM | NS3 helicase DNA unwinding, Cy5 molecular beacon fluorescence;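 active = inhibition above the mean of all tested compounds plus 3 SD, set per campaign, cut at about 35% in these data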
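Assay system – hepatitis C virus NS3 helicase domain fragment enzyme · Buffer or medium – MOPS pH 6.5, MgCl2, DTT, Tween20, BSA · Reagent – Cy5/quencher beacon DNA duplex and ATP to start · Compound – single 10.9 µM dose · Timing – 1 h at 25 °C · Technique – Cy5 beacon fluorescence read at start and 1 h · Measure – % inhibition of unwinding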
DNMT1 inh = DNMT1 (human) enzyme inhibition | DNMT1 molecular beacon, Hinp1I cleavage, fluorescence | inhibition (reported as % activation of signal), % at 10 µM | 360,000 tested, 0.83% active
CASP6 VEID inh = inhibitors of human caspase-6; P55212; purified caspase-6, Z-VEID-R110 cleavage fluorescence; inhibition, % at 12.5 µM; 350,000 tested, 0.53% active;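 active = mean inhibition across replicates at least about 35%, with every replicate also reaching that limit, limit read from the data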
Target sequence (P55212 24-179 limits assumed): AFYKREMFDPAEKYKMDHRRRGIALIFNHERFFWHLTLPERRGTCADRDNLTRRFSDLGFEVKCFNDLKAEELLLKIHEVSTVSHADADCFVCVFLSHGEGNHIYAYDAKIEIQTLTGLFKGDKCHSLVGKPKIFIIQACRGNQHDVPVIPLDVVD
Target sequence (P55212 194-293 limits assumed): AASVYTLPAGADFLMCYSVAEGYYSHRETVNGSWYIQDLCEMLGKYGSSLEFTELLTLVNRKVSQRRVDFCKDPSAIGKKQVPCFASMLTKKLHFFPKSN
NS3 helicase cf = confirmation of Hepatitis C virus NS3 helicase inhibitors; shares compounds with NS3 helicase inh; NS3 helicase DNA unwinding, Cy5 molecular beacon fluorescence; inhibition, % at 10.9 µM; 1,600 tested, 31% active; AID 1943;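 active = inhibition above the mean of all tested compounds plus 3 SD, cutoff set per campaign, cut at about 36% in these data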
FID counter trip = displaces DNA intercalator in HCV helicase counter-screen | shares compounds with NS3 helicase inh | DNA fluorescent intercalator displacement, fluorescence | inhibition, % at 7.9 µM | 1,600 tested, 4% active | AID 1945; in the data active = inhibition above about 37%;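 note: higher means more displacement of ethidium bromide from the DNA hairpin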
Hits are given with their value; i = inactive; nt = not tested or not shown. Cut-off read from the data, not from the text of the source, unless noted: active = inhibition above about 50%; inactive = the rest.

SMILES | NSD2 inh | NS3 helicase inh | DNMT1 inh | CASP6 VEID inh | NS3 helicase cf | FID counter trip
O=C(CCCC(=O)OCC(F)(F)C(F)F)Nc1ccc(NC(=O)CCCC(=O)OCC(F)(F)C(F)F)cc1 | i | i | i | nt | nt | nt
O=C(C1CCC1)N1CCCCN2[C@@H](CO)[C@H](c3ccc(C#CC4CCCC4)cc3)[C@@H]2C1 | nt | nt | nt | i | nt | nt
OCc1cc(Br)ccc1OCc1nc2ccccc2s1 | i | 38 | i | i | i | i
COC(=O)c1ccc(OC(C)C(=O)c2ccc(C)cc2)cc1 (stereo not drawn) | i | 37 | i | i | i | i
O=C(NNC1CC(=O)N(c2ccc(Cl)cc2)C1=O)c1ccccc1Cl (stereo not drawn) | i | 38 | i | i | i | i
Cc1cc(=O)oc2cc(OCC(=O)NC(Cc3c[nH]c4ccc(O)cc34)C(=O)O)c(Cl)cc12 (stereo not drawn) | nt | 40.3 | i | i | i | i
O=C(C1CCOCC1)N1CC(=O)N2[C@H](CO)[C@H](c3ccc(C#CC4CCCC4)cc3)[C@H]2C1 | nt | nt | nt | i | nt | nt
CS(=O)(=O)N1N=C(c2ccco2)CC1c1ccccc1Cl (stereo not drawn) | i | 36.4 | i | i | i | i
CCOC(=O)/C=c1\s/c(=C(\C#N)C(=O)OCC)n(-c2ccccc2)c1=O | i | 57 | i | nt | i | i
Cc1ccc(S(=O)(=O)NC(=O)c2cc(C)n(-c3ccc(N(C)C)cc3)c2C)cc1 | i | 42 | i | i | i | i
COC(=O)Cc1ccc(NC(=O)c2ccc(Br)o2)cc1 | i | i | i | nt | nt | nt
CCCCCn1c(C)c2c(OCC)cccc(=O)c2c1C | i | 54 | i | i | i | i
Cc1ccc2nc(C)cc(C(=O)NC3CCCCCC3)c2c1 | i | nt | i | i | nt | nt
C[C@@H]1CN([C@H](C)CO)C(=O)c2cc(NS(=O)(=O)c3cccs3)ccc2O[C@H]1CN(C)S(C)(=O)=O | nt | nt | nt | i | nt | nt
O=C(CC1SC(=O)N(c2ccccc2)C1=O)Nc1ccc(Br)cc1 (stereo not drawn) | i | 36.9 | i | i | i | i
CCOC(=O)C1=NN(C(=O)c2ccccc2)C(O)(c2ccc(C)cc2)C1 (stereo not drawn) | i | 44 | i | i | i | i
COC(=O)c1ccc(Cn2nnc3c(sc4nc(N5CCOCC5)c5c(c43)CCCC5)c2=O)o1 | nt | i | nt | nt | nt | nt
Cc1ccc(NC(=O)CCS(=O)(=O)c2cccc3nonc23)cc1 | i | i | i | i | nt | nt
Cc1ccc(CSC2=Nc3ccccc3C3=NC(CCC(=O)NCc4ccco4)C(=O)N23)cc1 (stereo not drawn) | i | 47 | i | nt | i | i
COC(=O)C1=C(C)NC(=O)/C1=C\c1ccco1 | i | i | i | i | nt | nt
NC(=O)CC1Nc2cccc3cccc(c23)NC1=O (stereo not drawn) | i | 61.5 | i | nt | i | i
CC1=NN(c2ccc(C)cc2)C(=O)/C1=C/c1ccc(-c2cc([N+](=O)[O-])ccc2O)o1 | i | i | i | i | nt | nt
Cc1ccc(NC(=O)CSc2nc(O)cc(=O)n2-c2ccc(C)cc2)cc1 | i | 47.8 | i | i | 36.5 | i
Cc1ccc(NC(N)=S)cc1 | i | 36.5 | i | i | i | i
O=C(/C=C/c1ccc(-c2ccccc2)o1)c1ccccc1 | i | 46.9 | i | nt | i | i
SMILES | NSD2 inh | NS3 helicase inh | DNMT1 inh | CASP6 VEID inh | NS3 helicase cf | FID counter trip
COc1cccc(-n2c(N)c(C(=O)Nc3c(C)n(C)n(-c4ccccc4)c3=O)c3nc4ccccc4nc32)c1 | i | 38 | i | i | i | i
CC(C)NC(=O)Nc1ccc2c(c1)C(=O)N([C@H](C)CO)C[C@@H](C)[C@H](CN(C)S(=O)(=O)c1ccccc1)OCCCC[C@H](C)O2 | nt | nt | nt | i | nt | nt
COc1cccc(-c2cnc3c(c2)C(=O)N([C@@H](C)CO)C[C@@H](C)[C@@H](CN(C)C(=O)CN(C)C)O3)c1 | nt | nt | nt | i | nt | nt
CCN(C(=S)NCCOC)c1cccc2ccccc12 | i | 44 | i | i | i | i
O=C(N/N=C\C=C\c1ccco1)C1COc2ccccc2O1 (stereo not drawn) | i | 44 | i | i | i | i
C[C@H](CO)N1C[C@H](C)[C@@H](CN(C)CC2CCOCC2)Oc2ncc(C#Cc3ccccc3)cc2C1=O | nt | nt | nt | i | nt | nt
O=C(O)c1cccnc1SCc1cccc(Br)c1 | i | 38 | i | i | i | i
Oc1cccc(/C=N/N(Cc2ccccc2)c2ccccc2)c1 | i | i | i | i | nt | nt
CCCC(=O)Nc1nc(-c2ccc(Cl)s2)cs1 | i | i | i | i | nt | nt
COc1ccc2nc3ccccc3nc2c1N | i | 50.0 | i | i | i | i
O=C(C1CCCC1)N1CC2(C1)[C@@H](c1ccccc1)[C@@H](CO)N2C(=O)c1cccnc1 | nt | nt | nt | i | nt | nt
COc1ccccc1NC(=O)c1sc2nc(C)cc(C)c2c1N | i | nt | i | i | nt | nt
Cc1c(Cl)c(C(F)F)nn1CC(=O)NC1C(=O)N2C(C(=O)O)=C(CSc3nnnn3C)CSC12 (stereo not drawn) | i | 37.9 | i | 38.3 | i | i
C#CCOc1ccc(/C=C2/C(=O)NN(c3ccc(F)cc3)C2=O)cc1OC | i | 38.5 | i | i | i | i
Cc1c(C(=O)O)cccc1[N+](=O)[O-] | nt | nt | i | i | nt | nt
COc1ccc(C(=O)Nc2ccc3c(c2)OC[C@@H](C)N(Cc2cocn2)C[C@@H](C)[C@@H](OC)CN(C)C3=O)cc1 | nt | nt | nt | i | nt | nt
O=C(CCc1nc2ccccc2[nH]c1=O)OCC(=O)N1CCc2ccccc21 | i | i | i | nt | nt | nt
Cc1ccc(Nc2nc(-c3ccc(F)cc3)cs2)nc1 | i | i | i | i | nt | nt
Cc1ccc(-c2csc3ncnc(NS(=O)(=O)c4ccc(Cl)cc4)c23)cc1 | i | 50 | i | i | 44 | i
CS(=O)(=O)N1N=C(c2ccco2)CC1c1ccc(Cl)cc1Cl (stereo not drawn) | i | i | i | i | nt | nt
COc1ccc(CN(C)C[C@@H]2OCCCC[C@H](C)Oc3ccc(NS(=O)(=O)c4c(C)noc4C)cc3C(=O)N([C@@H](C)CO)C[C@H]2C)cc1 | nt | nt | nt | i | nt | nt
CCOC(=O)c1sc(N2C(=O)C(O)=C(C(=O)c3ccco3)C2c2ccc([N+](=O)[O-])cc2)nc1C (stereo not drawn) | i | 37 | i | i | 106 | i
COCCNC(=O)c1cc2c(c(-c3cccc(C4=CCCC4)c3)n1)[C@@H](CCO)N([S@](=O)C(C)(C)C)C2 | nt | nt | nt | i | nt | nt
O=c1cc(-c2ccco2)nc(SCc2cccc(Cl)c2)[nH]1 | i | 45.0 | i | i | i | i
CCOC(=O)Cc1csc(NC(=O)c2sc3nc4c(C)cc(C)cc4cc3c2N)n1 | i | 37.8 | i | nt | i | i
COc1ccc(/C=c2\s/c(=C/C(=O)c3ccc(C)cc3)[nH]c2=O)cc1OC | i | 59.2 | i | nt | i | i
